Laboratory results reported in ChEMBL document CHEMBL1255400, “Fasting increases tobramycin oral absorption in mice” (Antimicrob Agents Chemother, 2010).

How the values were obtained:
Format in all cases: ADME, organism-based
[1] = AUC (0 to infinity) in 15 hrs fasted BALB/c mouse at 50 mg/kg, po; parameters: time infinity, dose 50 mg/kg, route oral; settings: plasma
Procedure, shortened: (§1)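 Male BALB/c mice, 6-8 weeks (25-30 g), fed or food-deprived 15 h with water available; tobramycin in physiologic solution given by gavage (50 mg/kg), or 10 mg/kg iv (tail vein) or im (hind leg) in fed mice. Groups of 3 per time point; submandibular blood at 0-180 min; plasma tobramycin by homogeneous enzyme immunoassay; noncompartmental PK analysis.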

[2] = Oral bioavailability in 15 hrs fasted BALB/c mouse at 50 mg/kg, po; settings: in vivo; procedure, shortened: as §1
[3] = AUClast in 15 hrs fasted BALB/c mouse at 50 mg/kg, po; parameters: time 0 - last, dose 50 mg/kg, route oral; settings: plasma; procedure, shortened: as §1
[4] = Tmax in 15 hrs fasted BALB/c mouse at 50 mg/kg, po; parameters: dose 50 mg/kg, route oral; settings: in vivo; procedure, shortened: as §1
[5] = Half life in 15 hrs fasted BALB/c mouse at 50 mg/kg, po; parameters: dose 50 mg/kg, route oral; settings: in vivo; procedure, shortened: as §1
[6] = Cmax in 15 hrs fasted BALB/c mouse at 50 mg/kg, po; parameters: dose 50 mg/kg, route oral; settings: in vivo; procedure, shortened: as §1
[7] = AUC (0 to infinity) in normally fed BALB/c mouse at 10 mg/kg, iv; parameters: time infinity, dose 10 mg/kg, route intravenous; settings: plasma; procedure, shortened: as §1
[8] = test system: Mus musculus; assay: Oral bioavailability in normally fed BALB/c mouse at 10 mg/kg, iv; settings: in vivo; procedure, shortened: as §1
[9] = AUClast in normally fed BALB/c mouse at 10 mg/kg, iv; parameters: time 0 - last, dose 10 mg/kg, route intravenous; settings: plasma; procedure, shortened: as §1
[10] = Tmax in normally fed BALB/c mouse at 10 mg/kg, iv; parameters: dose 10 mg/kg, route intravenous; settings: in vivo; procedure, shortened: as §1
[11] = Half life in normally fed BALB/c mouse at 10 mg/kg, iv; parameters: dose 10 mg/kg, route intravenous; settings: in vivo; procedure, shortened: as §1
[12] = Cmax in normally fed BALB/c mouse at 10 mg/kg, iv; parameters: dose 10 mg/kg, route intravenous; settings: in vivo; procedure, shortened: as §1
[13] = AUC (0 to infinity) in normally fed BALB/c mouse at 10 mg/kg, im; parameters: time infinity, dose 10 mg/kg, route intramuscular; settings: plasma; procedure, shortened: as §1
[14] = Oral bioavailability in normally fed BALB/c mouse at 10 mg/kg, im; settings: in vivo, intramuscular; procedure, shortened: as §1
[15] = AUClast in normally fed BALB/c mouse at 10 mg/kg, im; parameters: time 0 - last, dose 10 mg/kg, route intramuscular; settings: plasma; procedure, shortened: as §1
[16] = Tmax in normally fed BALB/c mouse at 10 mg/kg, im; parameters: dose 10 mg/kg, route intramuscular; settings: in vivo; procedure, shortened: as §1
[17] = Half life in normally fed BALB/c mouse at 10 mg/kg, im; parameters: dose 10 mg/kg, route intramuscular; settings: in vivo; procedure, shortened: as §1
[18] = Cmax in normally fed BALB/c mouse at 10 mg/kg, im; parameters: dose 10 mg/kg, route intramuscular; settings: in vivo; procedure, shortened: as §1
[19] = Oral bioavailability in normally fed BALB/c mouse at 50 mg/kg, po; settings: in vivo; procedure, shortened: as §1
[20] = AUC (0 to infinity) in normally fed BALB/c mouse at 50 mg/kg, po; parameters: time infinity, dose 50 mg/kg, route oral; settings: plasma; procedure, shortened: as §1
[21] = AUClast in normally fed BALB/c mouse at 50 mg/kg, po; parameters: time 0 - last, dose 50 mg/kg, route oral; settings: plasma; procedure, shortened: as §1
[22] = Tmax in normally fed BALB/c mouse at 50 mg/kg, po; parameters: dose 50 mg/kg, route oral; settings: in vivo; procedure, shortened: as §1
[23] = Half life in normally fed BALB/c mouse at 50 mg/kg, po; parameters: dose 50 mg/kg, route oral; settings: in vivo; procedure, shortened: as §1
[24] = Cmax in normally fed BALB/c mouse at 50 mg/kg, po; parameters: dose 50 mg/kg, route oral; settings: in vivo; procedure, shortened: as §1

AUC(0-inf) [1]: 7300 ng·h/mL | bioavailability [2]: 12.4% | AUC(0-t) [3]: 7060 ng·h/mL | Tmax [4]: 15 min | half-life [5]: 22 min | Cmax [6]: 7800 ng/mL | AUC(0-inf) [7]: 11500 ng·h/mL | F [8]: 100% | AUC(0-t) [9]: 11400 ng·h/mL | Tmax [10]: 5 min | half-life [11]: 20.3 min | Cmax [12]: 35300 ng/mL | AUC(0-inf) [13]: 11100 ng·h/mL | bioavailability [14]: 96.5% | AUC(0-t) [15]: 11000 ng·h/mL | Tmax [16]: 15 min | half-life [17]: 17.7 min | Cmax [18]: 16500 ng/mL | bioavailability [19]: 0.48% | AUC(0-inf) [20]: 316 ng·h/mL | AUC(0-t) [21]: 274 ng·h/mL | Tmax [22]: 15 min | half-life [23]: 41.6 min | Cmax [24]: 330 ng/mL
SMILES: NC[C@H]1O[C@H](O[C@H]2[C@H](O)[C@@H](O[C@H]3O[C@H](CO)[C@@H](O)[C@H](N)[C@H]3O)[C@H](N)C[C@@H]2N)[C@H](N)C[C@@H]1O [TOBRAMYCIN]
